High-throughput results (PubChem BioAssay)
The sample as a whole holds a higher share of hits than the screen did.
Calb FLC – C. albicans growth inhibition with fluconazole, primary screen, CaCi-2 strain, Alamar Blue fluorescence. C. albicans CaCi-2 (fluconazole-resistant clinical isolate) + fluconazole, 48 h. growth inhibition, % (test concentration not listed). 0.57% of 300,000 active;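 active = growth inhibition above about 58% in most replicates, limit read from the data, passing the limit was not always enough; inconclusive = exactly half the replicates above a set limit; inactive = most replicates below a set limit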;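 note: all wells also contain fluconazole at 8 µg/ml as a sub-toxic cotreatment; 0% = median of DMSO wells and 100% = median of geldanamycin control wells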
T cruzi repl – inhibitors of intracellular T. cruzi growth, primary screen, luminescence, NIH3T3 host cells; T. cruzi beta-gal in NIH3T3, 90 h; AID 1885, 2009; inhibition, % (no concentration beside the values); 1.4% of 300,000 active;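 active = mean inhibition across valid replicates above about 55%, limit read from the data; inconclusive = mean below that limit but half or more replicates reach it; inactive = mean below it, under half of replicates reach it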;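 note: signal also drops with host cell toxicity which is not excluded here; 0% = plate median of DMSO wells and 100% = zero luminescence signal; higher percent means less beta-gal luminescence so fewer parasites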
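System – NIH/3T3 host cells with β-galactosidase reporter T. cruzi · Doses – single 50 nL compound addition per well in DMSO · Reagent – 5000 T. cruzi trypomastigotes/well · Medium – Low-serum DMEM with 2% FBS · Timing – ≥90 h infection period, 3 h prior cell attachment · Evaluation – parasite load inhibition, % · Technique – GalScreen luminescence, 60 min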
L major viab – Leishmania major promastigote growth inhibition, primary screen. Leishmania major promastigotes, resazurin fluorescence viability. inhibition, % at 10 µM. 9% of 200,000 active. AID 1063, 2008; in the data active = inhibition above about 50%;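 note: promastigotes grown with compound for 44 hours at 28 °C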
NLRP3 yeast inh – NALP3 inflammasome inhibitors in reconstituted yeast, primary screen, luminescence, uHTS | 0.39% of 330,000 active | Yeast reconstituted NLRP3/ASC/caspase-1, beta-gal luminescence, 24 h | inhibition, % at 10 µM;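 active = inhibition of 50% or more; inactive = inhibition below 50%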;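 note: plate controls were induced DMSO wells for no effect and uninduced yeast grown without galactose for full effect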
PolyA inh – polyadenylation inhibitors in yeast reporter cells, primary screen, luminescence, S. cerevisiae | S. cerevisiae SKY197-pL101 polyadenylation reporter, beta-gal luminescence; efflux-impaired pdr1/pdr3 knockout yeast; score 100 = 6 SD above DMSO | activity score, % at 12 µM | 0.02% of 300,000 active;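 active = lowest replicate activity score at least 50, where 100 means six control SD above control mean; inconclusive = lowest score under 50 but half or more replicates reach 50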;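 note: yeast exposed to compound for 9 h at 30 °C; higher score means more reporter readthrough which indicates perturbed polyadenylation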
NALP1 inh – NALP1 inflammasome inhibitors in reconstituted yeast, colorimetric, S. cerevisiae, triplicate retest; S. cerevisiae NALP1/ASC/caspase-1 growth, X-gal OD620, 72 h; inhibition, % at 10 µM; 0.61% of 280,000 active; AID 2071, 2009; in the data active = inhibition mostly above about 24%, no sharp cut-off; inactive = mostly below about 32%
The depositor's hits bear a star; ? = inconclusive; . = no result given.

SMILES	Calb FLC	T cruzi repl	L major viab	NLRP3 yeast inh	PolyA inh	NALP1 inh
Cc1n(Cc2ccccc2)c2ccccc2[n+]1Cc1ccccc1	-1	41	.	7	-10	8
COc1ccccc1NC(=S)N(Cc1ccco1)Cc1cc2ccc(C)c(C)c2[nH]c1=O	2	-24	43	12	17	16
CS(=O)(=O)c1cccc(NC(=O)CSc2nnc3n2CCCCC3)c1	.	.	.	20	.	.
Cc1ccc(Sc2nnc(Cc3ccccc3)c3ccccc23)cc1	-7	62*	39	22	-8	48
CCN(CC)S(=O)(=O)c1ccc(N=NC2=C(O)CCCC2=O)cc1	-1	-5	-7	7	17	33
CCOc1ccc(CN2CCN(Cc3nc(C(C)C)cs3)CC2CCO)cc1 (configuration not stated)	-9	58*	81*	1	0	2
COc1ccccc1C(=O)NCC(=O)NCCC(c1ccccc1)c1ccccc1	.	.	.	12	.	.
O=C(NN=C(Cc1ccccc1)Cc1ccccc1)c1ccc(F)cc1	-12	12	-6	3	-1	40
CCOc1ccc(NS(=O)(=O)c2ccc(NC(=S)NC(=O)CC(C)C)cc2)cc1	35	8	98*	15	-15	-4
CCOc1ccc(-c2cnc(NCc3cccc4ccccc34)n2CCOC)cc1	21	72*	.	35	-46	29
O=c1c2cc(Cl)ccc2nc(-c2ccc(Cl)c(Cl)c2)n1O	101*	43	.	24	-7	.
O=C(NNC(=O)c1ccc(Oc2cc(Cl)cc(Cl)c2)o1)c1ccccc1	8	15	.	20	-7	16
CC(C)CN(CCOc1cccc(N2C(=O)C3=C(CCCC3)C2=O)c1)CC(C)C	-9	10	63*	5	0	19
CCN(CC(=O)Nc1c(F)cccc1F)C(=O)CCNC(=O)c1ccc([N+](=O)[O-])cc1	0	2	.	16	-9	.
CC1CCN(CCC(=O)N/N=C/c2ccc([N+](=O)[O-])cc2)CC1	29	10	81*	2	-3	4
CCOC(=O)c1c(NC(=O)C2c3ccccc3Oc3ccccc32)sc(C(=O)N(CC)CC)c1C	5	41	19	0	10	8
CCOc1ccccc1CNC(=O)c1ccc(Sc2ccc(Cl)cc2)c(NC(C)=O)c1	-10	-5	85*	17	22	37
CCC(C)NC(=O)Cc1ccc(-c2ccccc2)cc1 (configuration not stated)	-18	62*	8	-8	5	-36
Cc1ccccc1-c1noc(-c2ccccc2C(=O)NCc2ccco2)n1	-19	9	.	33	-7	39*
CCc1nc(SCC(=O)Nc2nnc(CC)s2)c2c(=O)n(C)c(=O)n(C)c2n1	30	-24	.	16	-4	26
CCNC(=O)Nc1ccc(-n2nc(C)c(C(=O)OCC)c2C)nc1	5	6	-2	26	-25	8
CC(=O)C(N=Nc1ccccc1)(Sc1nnc(-c2ccccc2)n1-c1ccccc1)C(C)=O	13	25	19	11	18	-2
COCCn1c(C)cc(C(=O)COc2ccc(N(C)S(=O)(=O)c3ccc(C)cc3)cc2)c1C	.	.	.	11	.	.
Cc1sc(NC(=O)c2sc3nc4c(C)cccc4cc3c2N)c(C#N)c1C	-5	4	56*	20	-21	14
